Experimental data as given in ChEMBL document CHEMBL1131039, “Styrylquinoline derivatives: a new class of potent HIV-1 integrase inhibitors that block HIV-1 replication in CEM cells” (J Med Chem, 1998).

Legend:
[1] = target: T1, Human immunodeficiency virus type 1 integrase (Human immunodeficiency virus 1, UniProt Q7ZJM1); assay: In vitro anti-HIV integrase activity against integration (strand transfer) of target plasmid.
[2] = target: T1, Human immunodeficiency virus type 1 integrase; assay: HIV integrase inhibitory potency was evaluated as IC50 on 3' processing of target DNA.
CCRF-CEM [3] = assay: Cytotoxicity (TC50) was measured by MTT transformation assay; format: functional; conditions: Homo sapiens, read-out: TC50 (the source's name)
[4] = tested on: Human immunodeficiency virus 1; assay: Effect upon disintegration catalyzed by the deletion mutant; format: functional
CCRF-CEM [5] = assay: (§1) Cytotoxicity (TC90) was measured by MTT transformation assay; format: functional, Homo sapiens
CCRF-CEM [6] = assay: Toxicity was measured by MTT assay after 72 hours at 100 uM; format: functional, Homo sapiens
Procedure, shortened: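 Infected CEM cells exposed to compounds (in DMSO) at 100 μM; viability after 72 h by MTT. MTT (7.5 mg/mL in phosphate buffer) added per well, 4 h at 37 °C under CO2. Formazan dissolved in 10% SDS, 10 mM HCl, absorbance at 570 nm. Average of three experiments.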

CCRF-CEM [7] = assay: Toxicity was measured by MTT assay after 120 hours at 100 uM; format: functional, Homo sapiens
Procedure, shortened: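 Infected CEM cells exposed to compounds at 100 μM; viability assessed 120 h after infection by MTT transformation assay (formazan solubilized in SDS/HCl, absorbance at 570 nm).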

CCRF-CEM [8] = assay: Antiviral activity was measured as IC25 by calculating amount of virus present in CEM cells by beta-galactosidase assay.; format: functional; conditions: Homo sapiens
Procedure, shortened: (§2)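 HIV-1 PLN4-3 (cell-free virus from CEM transfection) infection of CEM cells (RPMI-1640, 10% FCS), triplicate wells. Virus removed at 2 h, compounds in DMSO added in fresh medium at increasing concentrations. Supernatants taken at 72 h and used to infect HeLaCD4+-β-gal (P4) cells for 24 h. Lysate incubated with CPRG for 1 h, read at 570 nm. Average of three experiments.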

CCRF-CEM [9] = assay: Antiviral activity was measured as IC50 by calculating amount of virus present in CEM cells by P4 infection; format: functional, cell-based; conditions: Homo sapiens; procedure, shortened: as §2
CCRF-CEM [10] = assay: Antiviral activity was measured as IC90 by calculating amount of virus present in CEM cells by P4 infection; format: functional; conditions: Homo sapiens; procedure, shortened: as §2
CCRF-CEM [11] = assay: as §1; format: functional; conditions: Homo sapiens
CCRF-CEM [12] = assay: Antiviral activity was measured as IC50 by calculating amount of virus present in CEM cells by beta-galactosidase assay.; format: functional, cell-based; conditions: Homo sapiens; procedure, shortened: as §2
CCRF-CEM [13] = assay: Antiviral activity was measured as IC90 by calculating amount of virus present in CEM cells by beta-galactosidase assay.; format: functional; conditions: Homo sapiens; procedure, shortened: as §2
CCRF-CEM [14] = assay: Antiviral activity was measured as IC90 by calculating amount of virus present in CEM cells by P24 ELISA test; format: functional; conditions: Homo sapiens
Procedure, shortened: (§3)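 Same CEM/HIV-1 PLN4-3 infection scheme: virus washed off after 2 h, compound in DMSO added in fresh medium, supernatants harvested 72 h post-infection. Viral load measured as virion-associated p24 antigen by ELISA in the culture supernatants.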

CCRF-CEM [15] = assay: Antiviral activity was measured as IC50 by calculating amount of virus present in CEM cells by P24 ELISA test; format: functional, cell-based; conditions: Homo sapiens; procedure, shortened: as §3
[16] = target: T1, Human immunodeficiency virus type 1 integrase; assay: In vitro anti-HIV integrase activity against 3' processing of target plasmid.
Procedure, shortened: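 Buffer: 20 mM Tris pH 7.2, 30 mM NaCl, 10% glycerol, 10 mM DTT, 0.01% NP40 and 10 mM MnCl2. Compounds were tested over a concentration range, and IC50 was taken for inhibition of 3'-processing.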

T1 sequence (Q7ZJM1 whole entry): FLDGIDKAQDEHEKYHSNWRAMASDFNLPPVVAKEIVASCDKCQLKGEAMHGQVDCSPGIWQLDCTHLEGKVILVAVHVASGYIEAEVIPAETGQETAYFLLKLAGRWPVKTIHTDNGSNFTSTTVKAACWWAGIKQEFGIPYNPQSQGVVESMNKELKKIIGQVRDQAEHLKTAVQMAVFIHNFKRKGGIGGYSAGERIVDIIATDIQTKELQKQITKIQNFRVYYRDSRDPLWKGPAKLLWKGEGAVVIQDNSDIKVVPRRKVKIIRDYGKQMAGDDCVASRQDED

SMILES | IC50 [1] [µM] | IC50 [2] [µM] | CC50 (CCRF-CEM [3]) [µM] | IC50 ([4]; Human immunodeficiency virus 1) [µM] | TC90 (CCRF-CEM [5]) [µM] | Toxicity (CCRF-CEM [6]) [%] | IC25 (CCRF-CEM [8]) [µM] | further results
N#Cc1ccc2ccc(/C=C/c3ccc(O)c(O)c3)nc2c1O | – | 3 | 6.2 | 3.6 | 56.3 | – | – | –
Oc1cccc2ccc(/C=C/c3ccc4cccc(O)c4n3)nc12 | – | > 100 | – | – | – | – | – | –
O=C(O)c1ccc2ccc(/C=C/c3ccc(O)c(O)c3)nc2c1O | 1 | 2.4 | – | – | >100 | 0 | 0.46 | Toxicity (CCRF-CEM [7]): <10%; IC50 [4]: 0.9 µM; IC50 (CCRF-CEM [9]): 1.3 µM; IC90 (CCRF-CEM [10]): 12.3 µM
CC(=O)Oc1ccc(/C=C/c2ccc3cccc(OC(C)=O)c3n2)cc1OC(C)=O | > 100 | > 100 | – | – | – | – | – | –
O=C(O)c1ccc2ccc(/C=C/c3cc(O)c(O)c(O)c3)nc2c1O [listing 1 of 2 here] | – | 0.26 | – | – | – | – | – | –
O=C(O)c1ccc2ccc(/C=C/c3ccc(O)cc3O)nc2c1O | 2.8 | 3.7 | > 100 | 2.5 | >100 | 0 | 26.3 | IC50 (CCRF-CEM [12]): 79.8 µM; Toxicity (CCRF-CEM [7]): <10%; IC90 (CCRF-CEM [13]): > 100 µM
O=C(O)c1cc(/C=C/c2ccc3ccc(C(=O)O)c(O)c3n2)ccc1O | 0.6 | 2.7 | > 100 | 0.6 | >100 | 0 | 20.9 | IC50 (CCRF-CEM [12]): 62 µM; Toxicity (CCRF-CEM [7]): 0%; IC90 (CCRF-CEM [13]): > 100 µM
O=C(O)c1ccc2ccc(/C=C/c3cc(O)c(O)c(O)c3)nc2c1O [listing 2 of 2 here] | 0.4 | 0.3 | 10.7 | 0.24 | 93.3 | 100 | 0.4 | IC50 (CCRF-CEM [12]): 1.2 µM; IC90 (CCRF-CEM [13]): 10.7 µM
COc1ccc(/C=C/C(=O)Oc2cccc3ccc(C)nc23)cc1OC | > 100 | > 100 | – | – | – | – | – | –
O=C([O-])c1ccc2ccc(/C=C/c3ccc(O)c(O)c3)nc2c1O.[Na+] | – | 0.8 | > 100 | 0.7 | >100 | 0 | – | IC90 (CCRF-CEM [14]): > 100 µM; IC50 (CCRF-CEM [15]): 20 µM
Cc1ccc2cccc(O)c2n1 [8-HYDROXY QUINALDINE] | > 100 | – | – | – | – | – | – | IC50 [16]: > 100 µM
Oc1ccc(/C=C/c2ccc3cccc(O)c3n2)cc1O | 2.4 | 7.4 | 8.1 | 2.5 | 71 | 99 | 1.2 | IC50 (CCRF-CEM [12]): 3.6 µM
Cc1ccc2ccc(C(=O)O)c(O)c2n1 | 114 | > 100 | > 100 | – | >100 | 0 | > 100 | IC50 (CCRF-CEM [12]): > 100 µM; IC90 (CCRF-CEM [13]): > 100 µM

Now from value to compound, other results behind:

IC50 [1] [µM] | IC50 [2] [µM] | SMILES | CC50 (CCRF-CEM [3]) [µM] | IC50 ([4]; Human immunodeficiency virus 1) [µM] | TC90 (CCRF-CEM [5]) [µM] | Toxicity (CCRF-CEM [6]) [%] | IC25 (CCRF-CEM [8]) [µM] | further results
> 100 | > 100 | CC(=O)Oc1cccc2ccc(/C=C/c3ccccc3)nc12 | – | – | – | – | – | –
> 100 | > 100 | Cc1ccc2cccc(OC(=O)/C=C/c3ccc(O)c(O)c3)c2n1 | – | – | – | – | – | –
> 100 | > 100 | Oc1cccc2ccc(/C=C/c3ccccc3)nc12 | 50.1 | – | – | – | – | TC90 (CCRF-CEM [11]): > 100 µM
– | > 100 | Oc1ccc(/C=C/c2ccc3ccccc3n2)cc1O | 12.3 | – | – | – | – | TC90 (CCRF-CEM [11]): 100 µM
> 100 | > 100 | O=[N+]([O-])c1cccc2ccc(/C=C/c3ccc(O)c(O)c3)nc12 | – | – | – | – | – | –
> 100 | > 100 | Nc1cccc2ccc(/C=C/c3ccc(O)c(O)c3)nc12 | – | – | – | – | – | –
3.4 | 2.2 | Oc1ccc(/C=C/c2ccc3ccc(/C=C/c4ccc(O)c(O)c4)c(O)c3n2)cc1O | – | – | – | – | – | –
